A selection: hits, their analogues and other compounds. The true share with any hit is near 1.8%.
CHRM4 PAM: positive allosteric modulators of human muscarinic M4 receptor | P08173 | AID 624126 | 360,000 compounds, 0.4% hits | activation, % at 3 µM | CHO-K1 hM4/Gqi5, Fluo-8 calcium fluorescence, ACh EC20; 0% = ACh EC20, 100% = maximal ACh;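 active = activation above its plate's cutoff, the mean activation of sample wells plus 3 SD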
CHRM5 PAM: CHRM5 positive allosteric modulation | P08912 | CHO-K1 hM5, Fluo-8 calcium, ACh EC20 PAM; 0% = ACh EC20, 100% = ACh EC100 | activation, % at 3 µM | 360,000 compounds, 0.3% hits | AID 624038;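 active = activation above the run cutoff, the mean activation of all test compounds plus 3 SD, cut at about 18% in these data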
Target sequence (P08912 whole entry, looked up): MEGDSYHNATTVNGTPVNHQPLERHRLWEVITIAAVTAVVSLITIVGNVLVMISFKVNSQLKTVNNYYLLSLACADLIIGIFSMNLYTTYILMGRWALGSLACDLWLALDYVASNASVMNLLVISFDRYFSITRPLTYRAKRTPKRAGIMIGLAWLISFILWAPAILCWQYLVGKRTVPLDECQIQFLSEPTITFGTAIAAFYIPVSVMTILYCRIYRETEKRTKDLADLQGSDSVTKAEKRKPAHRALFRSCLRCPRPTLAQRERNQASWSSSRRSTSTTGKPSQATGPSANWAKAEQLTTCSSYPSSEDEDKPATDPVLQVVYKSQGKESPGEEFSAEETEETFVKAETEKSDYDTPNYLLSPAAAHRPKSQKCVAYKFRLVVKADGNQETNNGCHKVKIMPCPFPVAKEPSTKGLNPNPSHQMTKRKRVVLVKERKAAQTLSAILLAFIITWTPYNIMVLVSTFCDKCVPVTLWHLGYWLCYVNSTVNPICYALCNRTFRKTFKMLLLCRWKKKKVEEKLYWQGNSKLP
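Measured by: Fluo-8 calcium fluorescence; material: human M5 receptor in CHO-K1 cells; schedule: Post-acetylcholine fluorescence recording 140 s; benchmarks: low control EC20 acetylcholine (0%), high control EC100 acetylcholine (100%); read-out: Max/basal fluorescence ratio as % of EC20–EC100 ACh window; compound: single dose, 3 µM nominal final test concentration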
CHRM4 antagonist: CHRM4 antagonism in calcium assay | 360,000 compounds, 0.73% hits | P08173 | CHO-hM4 cells, ACh EC80, Fluo-8 calcium fluorescence | inhibition, % at 3 µM;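 active = inhibition above its plate's cutoff, the mean inhibition of sample wells plus 3 SD, cut at about 27% in these data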
CHRM4 agonist: agonists of human muscarinic M4 receptor (CHRM4). AID 624127. 360,000 compounds, 0.14% hits. CHO-K1 hM4/Gqi5, Fluo-8 calcium fluorescence; vehicle 0%, full acetylcholine response 100%. activation, % at 3 µM. P08173;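 active = activation above the run mean over all test wells plus 3 SD, cut at about 32% in these data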;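 also: peak over basal fluorescence ratio per well then scaled between controls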
M5 ag: CHRM5 agonism in calcium assay; CHO-K1 hM5 cells, Fluo-8 calcium fluorescence; 0% DMSO wells, 100% maximal acetylcholine response; 360,000 compounds, 0.19% hits; activation, % at 3 µM; P08912;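 active = activation above the run's mean over test compounds plus 3 SD, cut at about 23% in these data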;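 also: signal is peak over basal fluorescence ratio across the kinetic read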
M5 antag: antagonists of human muscarinic M5 receptor (CHRM5). P08912. AID 624040. CHO-hM5 cells, Fluo-8 calcium fluorescence, ACh EC80. 360,000 compounds, 0.59% hits. inhibition, % at 3 µM;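 active = inhibition above a per-plate cutoff, the mean of that plate's test compounds plus 3 SD, cut at about 27% in these data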
Of the large screens only hits and unclear results are named; the others gave an inactive call.

COc1cccc2c1C(=O)c1c(O)c3c(c(O)c1C2=O)C[C@@](O)(C(=O)CO)C[C@@H]3OC1CC(N)C(O)C(C)O1 (some centres not stated)	M5 ag 75
CC(Oc1ccc(C(C)(C)C)cc1)c1ccnc2nc(/N=C/N(C)C)nn12 (configuration not stated)	CHRM4 antagonist 44.0
CCCC(=O)c1c(NC(C)C)cc(C)oc1=O	CHRM4 PAM 39
COc1ccc(C(=O)Nc2ccc(S(=O)(=O)N3CCc4ccccc43)cc2)cc1	CHRM4 antagonist 41.5
N#CCOC(=O)[C@H](Cc1ccccc1)N1C(=O)c2ccccc2C1=O	none
CC(C)NC(=O)C1(C)CN(S(C)(=O)=O)CC(=O)N1Cc1cccc(C(F)(F)F)c1 (configuration not stated)	none
COc1ccccc1C1NC(=O)NC(C)=C1C(=O)OCC1CCCCC1 (configuration not stated)	none
CC1CCCCC12NC(=O)N(CC(=O)Nc1ccccc1-c1ccccc1)C2=O (configuration not stated)	none
CCCCN(CCO)c1ncnc2sc(-c3ccccc3)cc12	none
CCCNC(=O)c1cccc(COc2ccccc2OC)c1	none
COc1ccc(NC(=O)C2CCCNC2)cc1OCC(C)C (configuration not stated)	none
Cc1ccc(C(=O)NC2CC3CCCC(C2)N3C(=S)NCc2ccco2)cc1 (configuration not stated)	CHRM4 PAM 21
O=C(NN1C(=O)/C(=C/c2ccc(O)c(O)c2)SC1=S)c1ccccc1	M5 ag 40
Cn1[nH]c(CSc2ccc(Cl)cc2)cc1=O	none
O=C(O)CCN1C(=O)C2CCCCC2C1=O (configuration not stated)	CHRM4 PAM 19
Cc1nnsc1C(=O)Nc1ccc(S(=O)(=O)N2CCC(C)CC2)cc1	none
COc1ccc(-n2nc3c(c2NC(=O)c2ccc(Br)o2)CS(=O)(=O)C3)cc1	CHRM4 PAM 24
CCc1cc(CNC(=O)C2CCC(=O)N(CCc3ccc(OC)cc3)C2)on1 (configuration not stated)	M5 antag 28
CN(C)CCOC(c1ccc(Cl)cc1)c1ccccn1 (configuration not stated)	none
CN(C)CCCN1C(=O)c2cccc3c(Br)ccc(c23)C1=O	none
CN(C)C(=O)CSc1nnc2sc3ccccc3n12	none
CC(C)(C)N(Cc1ccc2c(c1)OCO2)C(=O)/C=C\S(=O)c1ccccc1 (configuration not stated)	none
COc1cccc(C(C(=O)NC2CCCC2)N2CCN(c3cc(C)nc4ccccc34)CC2)c1OC (configuration not stated)	none
CC(=O)N1CCN(c2ccc(Oc3ccc([N+](=O)[O-])c(C(F)(F)F)c3)cc2)CC1	M5 antag 27
CO[C@@]1(NC(=O)C2SC(=C(C(N)=O)C(=O)O)S2)C(=O)N2C(C(=O)O)=C(CSc3nnnn3C)CS[C@@H]21 (some centres not stated)	CHRM4 antagonist 43
Fc1ccc2[nH]c3c(N4CCc5ccccc5C4)ncnc3c2c1	M5 antag 27.3
O=C(NCC(c1cccs1)N1CCOCC1)c1ccccc1NS(=O)(=O)c1cccc([N+](=O)[O-])c1 (configuration not stated)	none
CCN(CC)CCCOC(=O)C1(c2ccccc2)CCCC1	CHRM4 antagonist 95.5, M5 antag 99.5
NS(=O)(=O)c1ccc(CCNC(=O)CCCNC(=O)c2ccc(Cl)cc2)cc1	none
O=C(NCc1ccon1)C1CCC(=O)N(CCc2ccc(Cl)cc2)C1 (configuration not stated)	CHRM4 PAM 16.3, CHRM5 PAM 21.2
CC(O)CN(C)CC/C=C1/c2ccccc2CSc2ccccc21 (configuration not stated)	none
CCOC(=O)c1nn(-c2ccc(C)c(C)c2)c(=O)c(C#N)c1C	none
COCCNC(=O)/C(C#N)=C/c1c(N2CCCCCC2)nc2ccccn2c1=O	CHRM4 antagonist 98.7
CC(=O)c1ccc([N+](=O)[O-])c(CS(=O)(=O)c2ccccc2)c1	none
CN(C)CCCN1c2ccccc2Sc2ccc(C(F)(F)F)cc21	CHRM4 antagonist 83.2, M5 antag 98.3
CC(C)(C)c1ccc(-n2ncc3c2CCCC3NC(=O)CN2CCCCC2=O)cc1 (configuration not stated)	none
CCN(CC)C(=O)C1c2ccccc2Oc2ccccc21	CHRM4 agonist 32.7, M5 ag 53.3
O=C(Cc1ccc(NC2=NC3CS(=O)(=O)CC3S2)cc1)NCc1ccccc1Cl (configuration not stated)	CHRM4 PAM 16.4
CC(C)C[C@H]1CN=C(Nc2ccccc2)N1CCc1ccc(F)cc1	CHRM4 antagonist 47, CHRM4 agonist 115, M5 ag 64
CSc1nsc(SCC(=O)Nc2ccc(C(N)=O)cc2)n1	none
Cc1c(NC(=O)CN2CCN(c3ccc(O)cc3)CC2)c(=O)n(-c2ccccc2)n1C	none
Cc1ccc2nc(NC(=O)CN3C(=O)NC4(CCCC4)C3=O)sc2c1	none
CC(=O)OCC1OC(n2cc(F)c(=O)[nH]c2=O)C(OC(C)=O)C1OC(C)=O (configuration not stated)	none
CCCCN(CCCC)/C(N)=N/c1nc(C)cc(C)n1	none
CCOC(=O)c1c(NC(=S)NC(C)=O)sc(C)c1C	CHRM4 PAM 32, CHRM5 PAM 18
CNC(=O)N(O)C1N(/N=C/c2ccccc2OC)C(=S)SC1(C)C (configuration not stated)	none
O=C(NCc1ccccc1)c1ccc(CS(=O)(=O)c2ccccc2)o1	CHRM5 PAM 22
COc1cc(OC)cc(C(=O)N2CCN(S(C)(=O)=O)CC2)c1	CHRM4 PAM 27.7, CHRM5 PAM 31.4
O=C(Nc1cccc(Br)c1)Oc1cccc2cccnc12	M5 antag 34
CC(C)NC(=O)C1(C)CCN1C(=O)Cc1ccc(-c2ccccc2)cc1 (configuration not stated)	none
CC(=O)c1cccc(OCc2cc(C(=O)N(C)Cc3cnccn3)no2)c1	none
COc1ccc(CCNC(=O)c2ccccc2OCc2c(C)noc2C)cc1	none
COC(=O)c1ccc(N2CCOCC2)c(NC(=O)c2ccco2)c1	CHRM4 antagonist 28.5
Cc1cc(-c2nnc(SCC(=O)Nc3cccc(F)c3)n2N)n[nH]1	none
CN(C)C(C)(C)C#CCCCCC#CC(C)(C)N(C)C	none
CC1=C(C(=O)OCC2CCCO2)C(c2ccncc2)C2=C(CCCC2=O)N1 (configuration not stated)	none
O=C(Nc1cccc(C(=O)O)c1)/C(=C\c1ccccc1Cl)NC(=O)c1ccco1	CHRM4 PAM 21.0
CCCCCc1c(-c2ccccc2OC)ncn1CCc1ccccc1OC	CHRM4 antagonist 34, M5 antag 32
CCN(CC)CCNC(=O)c1ccc(NC(=O)c2cccc(S(=O)(=O)Nc3ccc(C)cc3)c2)cc1	CHRM4 antagonist 43.5, M5 antag 52.0
CSc1ncc2[nH]c(C(O)c3ccccc3)nc2n1 (configuration not stated)	CHRM4 PAM 18.0
Cc1sc2ncnc(NCc3ccccc3)c2c1C	M5 antag 29.0
C/C(=N\OCC(=O)N/N=C/c1ccc(C)cc1O)c1cccs1	CHRM5 PAM 33.0
CSc1sc(C(=O)NCC2CC2)c(-c2cccs2)c1C#N	CHRM4 PAM 16.6

Bioassay records deposited in PubChem BioAssay by The Scripps Research Institute Molecular Screening Center.
